Assay [1] has as its system S. epidermidis. As to the kind of experiment: Antibiotics combined with plantaricins, summary statements. Particulars: summary in abstract/discussion; PlnEF with antibiotic; strain not specified. It counts as cell-based, Staphylococcus epidermidis. The method in brief:
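Broth microdilution with S. epidermidis grown overnight in LB at 37 °C with shaking and adjusted by viable count. Twofold antibiotic series: vancomycin and teicoplanin 0.097–50 μg/ml, gentamicin 0.0097–5 μg/ml, tetracycline 0.016–8 μg/ml. Each well also held a fixed paired plantaricin at 12.5 or 6.25 μM, each partner peptide equimolar. MIC/MBC read after 20 h.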

Assay [2] has as its system Staphylococcus epidermidis ATCC 12228. The assay can be described thus: microbe, parasite or virus in culture. Particulars: ATCC12228.
In assay [3] the test system is S. epidermidis 126 (hGISE clinical isolate). As to the kind of experiment: Broth microdilution MIC/MBC, clinical isolate. The conditions noted are these: for MIC: Staphylococcus epidermidis. Type of assay: cell-based, Staphylococcus epidermidis. Background: Broth dilution looks for growth in wells or tubes with falling amounts of substance.
Assay [4] deals with Staphylococcus epidermidis ATCC 12228. Particulars: for reduction of the MIC of the antibiotic in the presence of PlnJK: 12.5 μM PlnJK with antibiotic versus antibiotic alone.
Setting [5] is: 12.5 μM PlnEF with antibiotic versus antibiotic alone.

Converted amounts (≈) assume the structure as drawn.

For the compound `CN[C@H](CC(C)C)C(=O)N[C@H]1C(=O)N[C@@H](CC(N)=O)C(=O)N[C@H]2C(=O)N[C@H]3C(=O)N[C@H](C(=O)N[C@H](C(=O)O)c4cc(O)cc(O)c4-c4cc3ccc4O)[C@H](O)c3ccc(c(Cl)c3)Oc3cc2cc(c3O[C@@H]2O[C@H](CO)[C@@H](O)[C@H](O)[C@H]2O[C@H]2C[C@](C)(N)[C@H](O)[C@H](C)O2)Oc2ccc(cc2Cl)[C@H]1O` [Vancomycin], the “enhancement of the effects of the antibiotic by plantaricin” value (“enhancement” below) in assay [1] is given as greater than 30 fold. In assay [2], the MBC was determined as 6.25 µg/mL (≈ 4.31 µM) and the MIC came to 3.1 µg/mL (≈ 2.14 µM).
Consider `CNC(C)C1CCC(N)C(OC2C(N)CC(N)C(OC3OCC(C)(O)C(NC)C3O)C2O)O1` (stereo not drawn) [Gentamicin], for which, in assay [3] (setting [5]), the “reduction of the MBC of the antibiotic in the presence of PlnEF” value turned out to be 260 fold and the “reduction of the MIC of the antibiotic in the presence of PlnEF” value is 500 fold. The compound further came in with an MIC in assay [3] greater than 5 µg/mL. Further, the “enhancement” value in assay [1] is given as greater than 500 fold. In assay [4], the “reduction of the MIC of the antibiotic in the presence of PlnJK” value is on record as “approximately sevenfold”. Also, the MIC in assay [2] is 0.31 µg/mL (≈ 0.649 µM).
Teicoplanin: in assay [1], the “enhancement” value is on record as greater than 30 fold. Besides, in assay [4], the “reduction of the MIC of the antibiotic in the presence of PlnJK” value is reported as “twofold”.
Turning to `CN(C)[C@@H]1C(O)=C(C(N)=O)C(=O)[C@@]2(O)C(O)=C3C(=O)c4c(O)cccc4[C@@](C)(O)[C@H]3C[C@@H]12` [Tetracycline], the entries for the “reduction of the MIC of the antibiotic in the presence of PlnEF” value in assay [3] (setting [5]) and in assay [4] (setting [5]) were 125 fold and 500 fold, respectively. For the same compound, in assay [3], the MIC is no less than 2 µg/mL. Also, the “enhancement” value in assay [1] was greater than 500 fold.

These data come from publication PMC6393846 (Future Microbiology, 2019).
